Results: ChEMBL document CHEMBL1123854, “Dissociation of hypolipidemic and antiplatelet actions from adverse myotonic effects of clofibric acid related enantiomers” (J Med Chem, 1987)

How the values were obtained:
Rattus norvegicus [1] = species on record: Rattus norvegicus; test: Serum cholesterol level in male Sprague-Dawley rats (fed with high cholesterol semisynthetic diet)before the treatment.; format: functional, organism-based
Outline: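 Male Sprague-Dawley rats fed a high-cholesterol semisynthetic diet for 1 week. Blood was drawn from the orbital plexus under ether anaesthesia before dosing (day -1) for serum cholesterol, which was used to stratify-randomize groups of six. Values are mean ± SD of six rats.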

Rattus norvegicus [2] = species on record: Rattus norvegicus; test: Inhibition against chloride conductance in rat extensor digitorum longus(EDL) muscle fibers in vitro; format: functional
Outline: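 Rat EDL fibres (Charles River Sprague-Dawley, normal diet) studied in vitro by square-pulse microelectrode method in normal and chloride-free medium at several drug concentrations. Chloride conductance = membrane conductance in normal minus chloride-free solution. Conductance–concentration curves fit to single-site binding equation by nonlinear least squares to give IC50 ± SD; 7–79 fibres from 2–16 muscles per concentration.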

Rattus norvegicus [3] = species on record: Rattus norvegicus; test: Serum cholesterol level in male Sprague-Dawley rats (fed with high cholesterol semisynthetic diet) after 7 days of treatment; format: functional, organism-based
Outline: (§1)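 Male Sprague-Dawley rats on a high-cholesterol semisynthetic diet for 1 week, then stratified-randomized into groups of six. Dosing was 0.3 mmol/kg twice daily by intragastric route in 0.25% methylcellulose for 1 week; controls received vehicle. Serum cholesterol was measured after 4 and 7 days of dosing. Values are mean ± SD of six rats.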

Homo sapiens [4] = species on record: Homo sapiens; test: Inhibition against platelet aggregation induced by adenosine diphosphate (ADP) in vitro; format: functional
Outline: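 Human platelet-rich plasma from drug-free volunteers; compound preincubated 1 min before ADP (1–3 μM, lowest level giving maximal transmittance change). Aggregation followed by aggregometer for 6 min; IC50 for inhibition of the second phase of maximal aggregation, mean ± SEM, n = 4–10 donors.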

Homo sapiens [5] = species on record: Homo sapiens; test: Inhibition against platelet aggregation induced by arachidonic acid(AA) in vitro; format: functional
Outline: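 Human platelet-rich plasma from drug-free volunteers; compound preincubated 1 min before arachidonic acid (300–500 μM, lowest level giving maximal transmittance change). Aggregation read by aggregometer over 4 min; IC50 for inhibition of maximal aggregation, mean ± SEM, n = 4–10 donors.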

Rattus norvegicus [6] = species on record: Rattus norvegicus; test: Serum cholesterol level in male Sprague-Dawley rats (fed with high cholesterol semisynthetic diet) after 4 days of treatment.; format: functional, organism-based; outline: as §1
Rattus norvegicus [7] = species on record: Rattus norvegicus; test: Liver cholesterol level in male Sprague-Dawley rats (fed with high cholesterol semisynthetic diet) after 1 week of treatment.; format: functional
Outline: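 Rats prefed high-cholesterol semisynthetic diet 1 week, then stratified by serum cholesterol into groups of six. Dosed 0.3 mmol/kg intragastrically twice daily in 0.25% methylcellulose for 1 week; controls got vehicle. Livers removed after exsanguination; cholesterol measured in lipid extracts. Mean ± SD, six rats.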

SMILES	Serum cholesterol (Rattus norvegicus [1]) [mg/dL]	IC50 (Rattus norvegicus [2]) [µM]	Serum cholesterol (Rattus norvegicus [3]) [mg/dL]	IC50 (Homo sapiens [4]) [µM]	IC50 (Homo sapiens [5]) [µM]	Serum cholesterol (Rattus norvegicus [6]) [mg/dL]	Liver cholesterol (Rattus norvegicus [7])
CC[C@@H](Oc1ccc(Cl)cc1)C(=O)O	275	> 230	184	686	721	158	34.8 mg (g of tissue)-1
CC[C@H](Oc1ccc(Cl)cc1)C(=O)O	278	–	193	1180	1600	174	37.2 mg (g of tissue)-1
C[C@H](Oc1ccc(Cl)cc1)C(=O)O	279	–	184	998	1120	107	45.4 mg (g of tissue)-1
CC(C)(Oc1ccc(Cl)cc1)C(=O)O [CLOFIBRIC ACID]	271	–	149	1240	> 4000	113	41.9 mg (g of tissue)-1
C[C@@H](Oc1ccc(Cl)cc1)C(=O)O	276	> 230	119	201	253	116	40.8 mg (g of tissue)-1
